Results published in ChEMBL document CHEMBL3271979, “Inhibition of solid tumors by nitrosoureas. 1. Lewis lung carcinoma” (1977).
Calls of active or inactive are those of the source. The rule behind the calls is not given here.

Assays:
[1] = Antitumor activity against mouse advanced Lewis lung carcinoma allografted in ip dosed BDF1 mouse assessed as increase in host lifespan administered as single dose on day 6 or 7 post-tumor implantation; assay type: functional
Outline: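 Advanced Lewis lung model: about 40 mg fragments implanted sc by trocar into BDF1 mice, and mice with tumors of about 400 mg (day 6-7) selected. Tumor weight from calipers, w = ab²/2. Agent given as one ip dose in distilled water or physiological saline. Nontumor-bearing mice received matching doses as toxicity controls.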

Mus musculus [2] = assay: Antitumor activity against mouse advanced Lewis lung carcinoma allografted in ip dosed BDF1 mouse assessed as complete regression of established tumor administered as single dose on day 6 or 7 post-tumor implantation; assay type: functional, organism-based
Outline: (§1)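 BDF1 mice (C57Blk/6 × DBA/2) implanted sc by trocar with Lewis lung tumor fragments of about 40 mg, taken only from bacteriologically sterile donor tumors. Mice bearing tumors of about 400 mg (day 6-7) were selected. Each received a single ip dose on day 7, at or below the LD10 in normal mice. Groups were of 10 mice. Tumor weight was taken from calipers as w = ab²/2, measured at least twice weekly. Matched non-tumor mice served as toxicity controls.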

Mus musculus [3] = assay: Antitumor activity against mouse early Lewis lung carcinoma allografted in ip dosed BDF1 mouse administered as single dose on 1 or 2 days post-tumor implantation measured for 80 days post-drug treatment; assay type: functional, organism-based
Outline: (§2)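 BDF1 mice implanted sc by trocar with ~40 mg Lewis lung fragments from sterile donor tumors. A single ip dose was given on day 1 or 2 after implant, in water or saline vehicle. Cures were scored in animals observed for at least 80 days after treatment. Drug-toxicity controls were matched non-tumor-bearing mice monitored for body weight and deaths.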

Mus musculus [4] = assay: (§3) Antitumor activity against mouse early Lewis lung carcinoma allografted in ip dosed BDF1 mouse assessed as disease cure administered as single dose on 1 or 2 days post-tumor implantation measured for 80 days post-drug treatment; assay type: functional; outline: as §2
L1210 = assay: Antitumor activity against mouse L1210 cells allografted in ip dosed mouse assessed as disease cure administered as single dose; assay type: functional, organism-based
Mus musculus [5] = assay: Antitumor activity against mouse advanced Lewis lung carcinoma allografted in BDF1 mouse assessed as disease cure at 45 mg/kg, ip administered as single dose on 7th day post-tumor implantation measured for 80 days post-drug treatment; assay type: functional, organism-based; set-up: dose 45 mg/kg; outline: as §1
Mus musculus [6] = assay: Antitumor activity against mouse advanced Lewis lung carcinoma allografted in BDF1 mouse assessed as complete regression of established tumor at 30 mg/kg, ip administered as single dose on 7th day post-tumor implantation; assay type: functional, organism-based; set-up: dose 30 mg/kg; outline: as §1
[7] = Antitumor activity against mouse advanced Lewis lung carcinoma allografted in BDF1 mouse assessed as increase in host life span at 30 mg/kg, ip administered as single dose on 7th day post-tumor implantation; assay type: functional; settings: route intraperitoneal
Outline: (§4)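 BDF1 mice (C57Blk/6 × DBA/2) implanted sc by trocar with about 40 mg Lewis lung tumor fragments from bacteriologically sterile donors. Advanced-disease groups held tumors of about 400 mg by day 6-7, sized by caliper (w = ab²/2). Single ip injection on day 7, in water or saline vehicle, at or below the LD10 in normal mice. Tumors measured at least twice weekly.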

Mus musculus [8] = assay: Antitumor activity against mouse advanced Lewis lung carcinoma allografted in ip dosed BDF1 mouse assessed as disease cure administered as single dose on day 6 or 7 post-tumor implantation; assay type: functional, organism-based; outline: as §1
Mus musculus [9] = assay: Antitumor activity against mouse advanced Lewis lung carcinoma allografted in BDF1 mouse assessed as disease cure at 30 mg/kg, ip administered as single dose on 7th day post-tumor implantation measured for 80 days post-drug treatment; assay type: functional, organism-based; set-up: dose 30 mg/kg; outline: as §1
[10] = Antitumor activity against mouse advanced Lewis lung carcinoma allografted in BDF1 mouse assessed as increase in host life span at 45 mg/kg, ip administered as single dose on 7th day post-tumor implantation; assay type: functional; settings: route intraperitoneal; outline: as §4
Mus musculus [11] = assay: Antitumor activity against mouse advanced Lewis lung carcinoma allografted in BDF1 mouse assessed as disease cure at 32 mg/kg, ip administered as single dose on 7th day post-tumor implantation measured for 80 days post-drug treatment; assay type: functional, organism-based; set-up: dose 32 mg/kg; outline: as §1
Mus musculus [12] = assay: Antitumor activity against mouse advanced Lewis lung carcinoma allografted in BDF1 mouse assessed as complete regression of established tumor at 32 mg/kg, ip administered as single dose on 7th day post-tumor implantation; assay type: functional, organism-based; set-up: dose 32 mg/kg; outline: as §4
[13] = Antitumor activity against mouse advanced Lewis lung carcinoma allografted in BDF1 mouse assessed as increase in host life span at 32 mg/kg, ip administered as single dose on 7th day post-tumor implantation; assay type: functional; settings: route intraperitoneal; outline: as §4
[14] = Antitumor activity against mouse advanced Lewis lung carcinoma allografted in BDF1 mouse assessed as increase in host life span at 36 mg/kg, ip administered as single dose on 7th day post-tumor implantation; assay type: functional; settings: route intraperitoneal; outline: as §4
Mus musculus [15] = assay: Antitumor activity against mouse advanced Lewis lung carcinoma allografted in BDF1 mouse assessed as disease cure at 36 mg/kg, ip administered as single dose on 7th day post-tumor implantation measured for 80 days post-drug treatment; assay type: functional, organism-based; set-up: dose 36 mg/kg; outline: as §1
Mus musculus [16] = assay: Antitumor activity against mouse advanced Lewis lung carcinoma allografted in BDF1 mouse assessed as complete regression of established tumor at 36 mg/kg, ip administered as single dose on 7th day post-tumor implantation; assay type: functional, organism-based; set-up: dose 36 mg/kg; outline: as §1
[17] = Antitumor activity against mouse advanced Lewis lung carcinoma allografted in BDF1 mouse assessed as increase in host life span at 21 mg/kg, ip administered as single dose on 7th day post-tumor implantation; assay type: functional; settings: route intraperitoneal; outline: as §4
Mus musculus [18] = assay: Antitumor activity against mouse advanced Lewis lung carcinoma allografted in BDF1 mouse assessed as disease cure at 21 mg/kg, ip administered as single dose on 7th day post-tumor implantation measured for 80 days post-drug treatment; assay type: functional, organism-based; set-up: dose 21 mg/kg; outline: as §1
[19] = as §3; assay type: functional; outline: as §2
[20] = Ratio of ED50 for antitumor activity against mouse L1210 cells allografted in ip dosed mouse to LD10 for mouse
[21] = Antitumor activity against mouse early Lewis lung carcinoma allografted in BDF1 mouse assessed as increase in host life span at 30 mg/kg, ip administered as single dose on 1 or 2 days post-tumor implantation; assay type: functional; settings: route intraperitoneal
Outline: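 BDF1 mice (C57Blk/6 × DBA/2) implanted sc by trocar with ~40 mg Lewis lung tumor fragments from bacteriologically sterile donor tumors. Single ip dose on day 1 or 2, as a solution or suspension in water (CMC or gum acacia) or saline (HPC or Tween 80). Read-out is […]. Same-dose toxicity controls were run in nontumor-bearing mice.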

[22] = Antitumor activity against mouse early Lewis lung carcinoma allografted in BDF1 mouse assessed as time delay in tumor growth at 30 mg/kg, ip administered as single dose on 1 or 2 days post-tumor implantation; assay type: functional; settings: route intraperitoneal
Outline: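 BDF1 mice (C57Blk/6 × DBA/2) implanted sc by trocar with ~40 mg Lewis lung tumor fragments from bacteriologically sterile donors. A single ip dose was given on day 1 or 2, as a solution or suspension in water or saline with suspending agent, at ≤0.5 ml. Tumors were measured by caliper at least twice weekly, with weight = ab²/2. Delay was taken as the days for the tumor to reach 1 g.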

[23] = Antitumor activity against mouse early Lewis lung carcinoma allografted in BDF1 mouse assessed as time delay in tumor growth at 13 mg/kg, ip administered as single dose on 1 or 2 days post-tumor implantation; assay type: functional; settings: route intraperitoneal
Outline: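 Sc trocar implants of about 40 mg Lewis lung fragments in BDF1 mice. A single ip injection was given on day 1 or 2, in water or physiological saline, at ≤0.5 ml. Tumor size came from caliper length and width as w = ab²/2, measured at least twice weekly. Growth delay is the extra days taken to reach 1 g, compared with untreated controls.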

[24] = Antitumor activity against mouse early Lewis lung carcinoma allografted in BDF1 mouse assessed as increase in host life span at 13 mg/kg, ip administered as single dose on 1 or 2 days post-tumor implantation; assay type: functional; settings: route intraperitoneal
Outline: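 Early disease: BDF1 mice carrying sc trocar implants of about 40 mg Lewis lung fragments. One ip dose given on day 1 or 2 after implant, in distilled water or saline, at ≤0.5 ml. Endpoints were % increase in life-span of dying animals and delay in days for the primary tumor to reach 1 g. Untreated controls served as reference.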

Compound: CC(=O)O[C@H]1CC[C@H](NC(=O)N(CCF)N=O)CC1
- ILS [1]: <25%
- inhibition (Mus musculus [2]): inactive

Compound: CCCCCC(C)NC(=O)N(CCCl)N=O (configuration not stated)
- ILS [1]: <25%
- Activity (Mus musculus [3]): inactive
- Activity (Mus musculus [4]): inactive
- inhibition (Mus musculus [2]): inactive
- Activity (L1210): inactive

Compound: O=NN(CCCl)C(=O)NC1CCCC1
- ILS [1]: <25%
- inhibition (Mus musculus [2]): inactive

Compound: CCOC(=O)[C@H]1CCC[C@@H](NC(=O)N(CCCl)N=O)C1 (relative stereo)
- Activity (Mus musculus [5]): inactive
- inhibition (Mus musculus [6]): inactive
- ILS at 30 mg/kg [7]: 62%
- Activity (Mus musculus [8]): inactive
- Activity (Mus musculus [9]): inactive
- inhibition (Mus musculus [2]): Active
- ILS at 45 mg/kg [10]: 0%

Compound: O=NN(CCCl)C(=O)NCCF
- Activity (Mus musculus [11]): inactive
- inhibition (Mus musculus [12]): inactive
- ILS at 32 mg/kg [13]: 44%

Compound: CO[C@H]1CC[C@@H](NC(=O)N(CCCl)N=O)CC1
- Activity (Mus musculus [3]): inactive

Compound: CC(=O)O[C@H]1CC[C@H](NC(=O)N(CCCl)N=O)CC1
- ILS [1]: >25%
- ILS at 36 mg/kg [14]: 34%
- Activity (Mus musculus [15]): inactive
- Activity (Mus musculus [8]): inactive
- inhibition (Mus musculus [2]): inactive
- inhibition (Mus musculus [16]): inactive

Compound: O=NN(CCF)C(=O)NC1CCSCC1
- ILS [1]: >25%
- ILS at 36 mg/kg [14]: 87%
- Activity (Mus musculus [15]): inactive
- Activity (Mus musculus [8]): inactive
- inhibition (Mus musculus [2]): inactive

Compound: COC(=O)[C@H]1CC[C@H](NC(=O)N(CCCl)N=O)CC1
- Activity (Mus musculus [11]): inactive
- ILS at 21 mg/kg [17]: 113%
- Activity (Mus musculus [18]): inactive
- Activity (Mus musculus [8]): inactive
- ILS at 32 mg/kg [13]: 86%
- inhibition (Mus musculus [2]): Active

Compound: CC[C@H]1CC[C@H](NC(=O)N(CCF)N=O)CC1
- ILS [1]: <25%
- inhibition (Mus musculus [2]): inactive

Compound: O=NN(CCCl)C(=O)N[C@H]1CC[C@H](C(=O)O)CC1
- Activity [19]: >50%
- Ratio [20]: 0.6
- ILS at 30 mg/kg [21]: 115%
- Time [22]: 20 days
- Time [23]: 7.6 days
- ILS at 30 mg/kg [7]: 67%
- Activity (Mus musculus [8]): Active
- ILS at 13 mg/kg [24]: 33%
- Activity (Mus musculus [9]): inactive

Compound: O=NN(CCF)C(=O)N[C@H]1CC[C@@H](C(=O)O)CC1
- ILS [1]: <25%
- inhibition (Mus musculus [2]): inactive

Compound: C[C@H]1CCC[C@@H](NC(=O)N(CCCl)N=O)C1 (relative stereo)
- ILS [1]: <25%
- inhibition (Mus musculus [2]): inactive
